≈ marks a conversion by molar mass, not a printed value.
Legend:
Candida albicans [1] = experiment: Growth inhibition of Candida albicans ATCC 90028 at 8 ug/ml incubated for 18 hrs at 35 degC by broth microdilution method relative to control; format: functional; conditions: ATCC 90028, 18 h, read-out: GI
Candida albicans [2] = experiment: Growth inhibition of Candida albicans ATCC 90028 at 2 ug/ml incubated for 4 hrs at 35 degC by broth microdilution method relative to control; format: functional; conditions: ATCC 90028, 4 h, read-out: GI
Candida albicans [3] = experiment: Growth inhibition of Candida albicans ATCC 90028 at 0.125 ug/ml incubated for 18 hrs at 35 degC by broth microdilution method relative to control; format: functional; conditions: ATCC 90028, 18 h, read-out: GI
Candida albicans [4] = experiment: Inhibition of cell adhesion of Candida albicans ATCC 90028 to African green monkey Vero cells at 0.0625 ug/ml relative to untreated control; format: functional; conditions: ATCC 90028, Vero
Candida albicans [5] = experiment: Growth inhibition of Candida albicans ATCC 90028 at 1 ug/ml incubated for 18 hrs at 35 degC by broth microdilution method relative to control; format: functional; conditions: ATCC 90028, 18 h, read-out: GI
Candida albicans [6] = experiment: Growth inhibition of Candida albicans ATCC 90028 at 0.0313 ug/ml incubated for 4 hrs at 35 degC by broth microdilution method relative to control; format: functional; conditions: ATCC 90028, 4 h, read-out: GI
Candida albicans [7] = experiment: Inhibition of cell adhesion of Candida albicans ATCC 90028 to African green monkey Vero cells at 16 ug/ml relative to untreated control; format: functional; conditions: ATCC 90028, Vero
Candida albicans [8] = experiment: Fungicidal activity against Candida albicans ATCC 90028 assessed as drug level causing 3 fold reduction in bacterial count after 48 hrs at 35 degC; format: functional; conditions: ATCC 90028, 48 h
Candida albicans [9] = experiment: Growth inhibition of Candida albicans ATCC 90028 at 8 ug/ml incubated for 4 hrs at 35 degC by broth microdilution method relative to control; format: functional; conditions: ATCC 90028, 4 h, read-out: GI
Vero [10] = experiment: Cytotoxicity in African green monkey Vero cells up to 64 ug/ml incubated for 3 to 18 hrs by XTT assay; format: cell-based; conditions: chlorocebus sabaeus
Candida albicans [11] = experiment: Growth inhibition of Candida albicans ATCC 90028 at 0.5 ug/ml incubated for 18 hrs at 35 degC by broth microdilution method relative to control; format: functional; conditions: ATCC 90028, 18 h, read-out: GI
Candida albicans [12] = experiment: Growth inhibition of Candida albicans ATCC 90028 at 0.5 ug/ml incubated for 4 hrs at 35 degC by broth microdilution method relative to control; format: functional; conditions: ATCC 90028, 4 h, read-out: GI
[13] = Toxicity in Galleria mellonella larvae infected with Candida albicans ATCC 90028 infected with 31 uM compound pre-treated cell suspensions assessed as survival incubated in dark for 144 hrs at 30 degC and measured every 24 hrs; format: organism-based; conditions: in vivo
Candida albicans [14] = experiment: Fungicidal activity against Candida albicans ATCC 90028 assessed as log reduction in cell viability at 16 ug/ml after 48 hrs at 35 degC; format: functional
Summary of the method: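 MFC assay on C. albicans ATCC 90028 following M27-A3, at the molar equivalent of 16 µg/mL. CFU of treated cells were compared with CFU of the untreated inoculum. Activity is given as lg R = lg CFU/mL control − lg CFU/mL treated, and lg R ≥3 was defined as fungicidal. Values are means of two independent experiments.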

Candida albicans [15] = experiment: Growth inhibition of Candida albicans ATCC 90028 at 16 ug/ml incubated for 48 hrs at 35 degC by broth microdilution method relative to control; format: functional; conditions: ATCC 90028, 48 h, read-out: GI
Candida albicans [16] = experiment: Growth inhibition of Candida albicans ATCC 90028 at 4 ug/ml incubated for 18 hrs at 35 degC by broth microdilution method relative to control; format: functional; conditions: ATCC 90028, 18 h, read-out: GI
MCF7 [17] = experiment: Antiproliferative activity against human MCF7 cells assessed as cell viability at 25 uM after 72 hrs by MTT assay; format: functional; conditions: MCF7, 72 h, read-out: Activity
Summary of the method: (§1)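 MTT viability assay in CCRF-CEM and MCF-7 cells after 72 h exposure at 25, 50, 100 and 200 µM. Results are relative to control cells without inhibitor in 0.5% DMSO. Done in triplicate; values are means ± SD of three independent experiments.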

Candida albicans [18] = experiment: Growth inhibition of Candida albicans ATCC 90028 at 0.0625 ug/ml incubated for 4 hrs at 35 degC by broth microdilution method relative to control; format: functional; conditions: ATCC 90028, 4 h, read-out: GI
MCF7 [19] = experiment: Antiproliferative activity against human MCF7 cells assessed as cell viability at 100 uM after 72 hrs by MTT assay; format: functional; conditions: MCF7, 72 h, read-out: Activity; summary of the method: as §1
Candida albicans [20] = experiment: Inhibition of cell adhesion of Candida albicans ATCC 90028 to African green monkey Vero cells at 2 ug/ml relative to untreated control; format: functional; conditions: ATCC 90028, Vero
Candida albicans [21] = experiment: Growth inhibition of Candida albicans ATCC 90028 at 4 uM incubated for 48 hrs at 35 degC by broth microdilution method relative to control; format: functional; conditions: ATCC 90028, 48 h
[22] = Toxicity in Galleria mellonella larvae infected with Candida albicans ATCC 90028 infected with 20 uM compound pre-treated cell suspensions assessed as survival incubated in dark for 144 hrs at 30 degC and measured every 24 hrs; format: organism-based; conditions: in vivo
MCF7 [23] = experiment: Antiproliferative activity against human MCF7 cells assessed as cell viability at 200 uM after 72 hrs by MTT assay; format: functional; conditions: MCF7, 72 h, read-out: Activity; summary of the method: as §1
Candida albicans [24] = experiment: Growth inhibition of Candida albicans ATCC 90028 at 2 ug/ml incubated for 18 hrs at 35 degC by broth microdilution method relative to control; format: functional; conditions: ATCC 90028, 18 h, read-out: GI
Candida albicans [25] = experiment: Antifungal activity against Candida albicans ATCC 90028 assessed as reduction in cell viability at 1022.5 to 0.06 uM after 48 hrs in presence of ergosterol by XTT assay; format: functional; conditions: ATCC 90028, 48 h
MCF7 [26] = experiment: Antiproliferative activity against human MCF7 cells after 72 hrs by MTT assay; format: functional, cell-based; conditions: MCF7, 72 h
Summary of the method: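 EC50 was derived from a repeat 72 h MTT assay in CCRF-CEM or MCF-7 cells. It is the concentration killing 50% of tumour cells compared with control cells incubated without inhibitor in 0.5% DMSO.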

Candida albicans [27] = experiment: Growth inhibition of Candida albicans ATCC 90028 at 16 ug/ml incubated for 18 hrs at 35 degC by broth microdilution method relative to control; format: functional; conditions: ATCC 90028, 18 h, read-out: GI
Candida albicans [28] = experiment: Growth inhibition of Candida albicans ATCC 90028 at 1 ug/ml incubated for 4 hrs at 35 degC by broth microdilution method relative to control; format: functional; conditions: ATCC 90028, 4 h, read-out: GI
Candida albicans [29] = experiment: Growth inhibition of Candida albicans ATCC 90028 at 0.0313 ug/ml incubated for 18 hrs at 35 degC by broth microdilution method relative to control; format: functional; conditions: ATCC 90028, 18 h, read-out: GI
MCF7 [30] = experiment: Antiproliferative activity against human MCF7 cells assessed as cell viability at 50 uM after 72 hrs by MTT assay; format: functional; conditions: MCF7, 72 h, read-out: Activity; summary of the method: as §1
CCRF-CEM [31] = experiment: Antiproliferative activity against human CCRF-CEM cells assessed as cell viability at 200 uM after 72 hrs by MTT assay; format: functional; conditions: read-out: Activity; summary of the method: as §1
CCRF-CEM [32] = experiment: Antiproliferative activity against human CCRF-CEM cells assessed as cell viability at 25 uM after 72 hrs by MTT assay; format: functional; conditions: read-out: Activity; summary of the method: as §1
Candida albicans [33] = experiment: Growth inhibition of Candida albicans ATCC 90028 at 0.125 ug/ml incubated for 4 hrs at 35 degC by broth microdilution method relative to control; format: functional; conditions: ATCC 90028, 4 h, read-out: GI
Vero [34] = experiment: Cytotoxicity in African green monkey Vero cells at 256 ug/ml incubated for 3 to 18 hrs by XTT assay; format: cell-based; conditions: chlorocebus sabaeus

| SMILES | inhibition of growth at 8 µg/mL (Candida albicans [1]) | inhibition of growth at 2 µg/mL (Candida albicans [2]) | inhibition of growth at 0.125 µg/mL (Candida albicans [3]) | inhibition at 0.0625 µg/mL (Candida albicans [4]) | inhibition of growth at 1 µg/mL (Candida albicans [5]) | inhibition of growth at 0.0313 µg/mL (Candida albicans [6]) | inhibition at 16 µg/mL (Candida albicans [7]) | MFC (Candida albicans [8]) | inhibition of growth at 8 µg/mL (Candida albicans [9]) | Activity (Vero [10]) | inhibition of growth at 0.5 µg/mL (Candida albicans [11]) | inhibition of growth at 0.5 µg/mL (Candida albicans [12]) | survival at 24 h, 31 µM [13] | log(activity) (Candida albicans [14]) | inhibition of growth at 16 µg/mL (Candida albicans [15]) | inhibition of growth at 4 µg/mL (Candida albicans [16]) | viability at 25 µM (MCF7 [17]) | inhibition of growth at 0.0625 µg/mL (Candida albicans [18]) | viability at 100 µM (MCF7 [19]) | inhibition at 2 µg/mL (Candida albicans [20]) | also measured |
| --- | --- | --- | --- | --- | --- | --- | --- | --- | --- | --- | --- | --- | --- | --- | --- | --- | --- | --- | --- | --- | --- |
| CC(Cn1cnc2c1c(=O)n(C)c(=O)n2C)OCc1cn(CCCn2nc3c(Br)c(Br)c(Br)c(Br)c3n2)nn1 (stereo not drawn) | 100% | 99.1% | 99.1% | 89% | 99.4% | 99.1% | 100% | 5 µM (≈ 3.97 µg/mL) | 99.1% | Non-Toxic | 99.2% | 99.1% | 90 to 100% | 8 | 100% | 100% | 58.3% | 99% | 59.1% | 89% | MIC (Candida albicans [21]): 10 µM (≈ 7.94 µg/mL); survival at 24 h, 20 µM [22]: 90 to 100%; viability at 200 µM (MCF7 [23]): 53.7%; inhibition of growth at 2 µg/mL (Candida albicans [24]): 99.9%; MIC (Candida albicans [25]): 8 µM; EC50 (MCF7 [26]): 80 µM; inhibition of growth at 16 µg/mL (Candida albicans [27]): 100%; inhibition of growth at 1 µg/mL (Candida albicans [28]): 99.1%; inhibition of growth at 0.0313 µg/mL (Candida albicans [29]): 99.1%; viability at 50 µM (MCF7 [30]): 59.8%; viability at 200 µM (CCRF-CEM [31]): 0%; viability at 25 µM (CCRF-CEM [32]): 0%; inhibition of growth at 0.125 µg/mL (Candida albicans [33]): 99%; Activity (Vero [34]): Toxic |
| CC(CN1c2ccccc2Sc2ccccc21)OC(=O)OC(C)Cn1cnc2c1c(=O)n(C)c(=O)n2C (stereo not drawn) | 100% | 99.5% | 99.9% | 89% | 100% | 99.2% | 100% | 15 µM (≈ 7.82 µg/mL) | 100% | Non-Toxic | 99.9% | 99.1% | 90 to 100% | 8 | 100% | 100% | 58.8% | 99.1% | 27.1% | 89% | MIC (Candida albicans [21]): 4 µM (≈ 2.09 µg/mL); survival at 24 h, 20 µM [22]: 90 to 100%; viability at 200 µM (MCF7 [23]): 20.8%; inhibition of growth at 2 µg/mL (Candida albicans [24]): 100%; MIC (Candida albicans [25]): 38 µM; EC50 (MCF7 [26]): 80 µM; inhibition of growth at 16 µg/mL (Candida albicans [27]): 100%; inhibition of growth at 1 µg/mL (Candida albicans [28]): 99.5%; inhibition of growth at 0.0313 µg/mL (Candida albicans [29]): 99.6%; viability at 50 µM (MCF7 [30]): 38.3%; viability at 200 µM (CCRF-CEM [31]): 0%; viability at 25 µM (CCRF-CEM [32]): 22.1%; inhibition of growth at 0.125 µg/mL (Candida albicans [33]): 99.1%; Activity (Vero [34]): Toxic |
